{
  "source": "paper PMC6905387",
  "about": "(ACS chemical biology, 2018)",
  "key": {"Mammalian TrxR [1]": {"test_system": "Mammalian TrxR", "conditions": "ref Bioassays AID 588453 and AID 588456, cited from earlier work"}, "adult worms": {"test_system": "adult worms", "test": "Schistosomicidal activity against ex vivo adult worms", "design": "species or system Schistosoma mansoni", "summary_of_the_method": "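Adult Schistosoma mansoni were perfused from mice seven weeks after infection. They were cultured for 24 hr in RPMI with 10% fetal calf serum, 10 mM glutamine and 1X penicillin/streptomycin before test compound was added. Untreated worms served as controls. Worms were checked daily and scored dead when no movement was seen.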"}, "schistosomula": {"test_system": "schistosomula", "test": "Schistosomicidal activity against ex vivo schistosomula", "design": "species or system Schistosoma mansoni", "summary_of_the_method": "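Schistosomula were made by mechanical transformation of cercariae from infected Biomphalaria glabrata, then isolated on a Percoll gradient. They were cultured for 24 hr in M-199 with 10% fetal calf serum before test compound was added. Untreated larvae served as controls. Survival was followed by daily observation, and larvae without movement were scored dead.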"}, "[2]": {"test": "Behaviour of compound in worm culture medium", "assay_type": "physicochemical"}, "SmTGR [3]": {"target": "T1, SmTGR (Schistosoma mansoni, UniProt Q962Y6)", "T1 sequence (Q962Y6 1-598)": "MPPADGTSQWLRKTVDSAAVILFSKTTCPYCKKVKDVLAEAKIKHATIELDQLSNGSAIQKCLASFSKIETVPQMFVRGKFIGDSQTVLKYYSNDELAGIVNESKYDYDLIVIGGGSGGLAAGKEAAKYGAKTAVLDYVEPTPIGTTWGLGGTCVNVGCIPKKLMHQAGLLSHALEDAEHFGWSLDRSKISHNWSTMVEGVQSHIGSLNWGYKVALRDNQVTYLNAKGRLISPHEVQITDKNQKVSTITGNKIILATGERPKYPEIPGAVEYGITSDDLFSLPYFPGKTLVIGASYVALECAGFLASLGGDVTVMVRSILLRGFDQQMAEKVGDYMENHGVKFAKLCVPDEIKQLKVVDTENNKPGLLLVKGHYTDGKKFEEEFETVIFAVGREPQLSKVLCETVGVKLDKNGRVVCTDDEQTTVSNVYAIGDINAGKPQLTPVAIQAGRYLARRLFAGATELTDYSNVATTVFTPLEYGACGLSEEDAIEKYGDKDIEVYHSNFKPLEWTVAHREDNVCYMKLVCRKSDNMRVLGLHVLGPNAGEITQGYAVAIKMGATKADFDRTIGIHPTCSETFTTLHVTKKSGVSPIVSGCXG", "test": "SmTGR enzymatic assay", "assay_type": "biochemical"}, "[4]": {"test_system": "TGR activity in treated worms", "test": "Inhibition of TGR in treated ex vivo worms", "design": "species or system Schistosoma mansoni", "conditions": "adult worms cultured with 50 μM compound, versus DMSO-treated worms"}, "Mammalian TrxR [5]": {"test_system": "Mammalian TrxR", "test": "Mammalian TrxR inhibition", "assay_type": "biochemical", "conditions": "in words"}, "hGR": {"target": "T2, hGR (Homo sapiens, UniProt P00390)", "T2 sequence (P00390 44-522)": "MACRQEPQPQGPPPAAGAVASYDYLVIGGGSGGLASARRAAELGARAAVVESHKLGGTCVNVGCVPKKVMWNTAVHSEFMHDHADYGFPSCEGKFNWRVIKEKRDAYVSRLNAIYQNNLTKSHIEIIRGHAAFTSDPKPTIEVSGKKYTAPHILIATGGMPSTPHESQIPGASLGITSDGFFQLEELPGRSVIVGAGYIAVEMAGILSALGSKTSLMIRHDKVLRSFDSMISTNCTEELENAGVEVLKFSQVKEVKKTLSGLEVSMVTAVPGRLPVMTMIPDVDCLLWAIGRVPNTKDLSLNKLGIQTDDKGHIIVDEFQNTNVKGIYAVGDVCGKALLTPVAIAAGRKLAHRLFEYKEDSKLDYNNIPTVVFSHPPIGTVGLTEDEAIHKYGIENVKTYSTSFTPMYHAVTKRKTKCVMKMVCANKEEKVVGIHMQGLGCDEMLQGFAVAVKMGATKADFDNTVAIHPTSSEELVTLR", "test": "Activity against human glutathione reductase", "assay_type": "biochemical", "conditions": "results not shown"}, "SmTGR [6]": {"target": "T1, SmTGR", "test": "Steady state experiments varying NADPH at saturating DTNB", "assay_type": "biochemical"}},
  "note": "Entries after “also recorded” stand apart in the source; their conditions may differ.",
  "data": [
    {"smiles": "CCOC(=O)c1c(C)oc2c1c(CN1CCN(CCO)CC1)c(O)c1ccccc12", "note": "[Compound 6, ethyl 5-hydroxy-4-{[4-(2-hydroxyethyl)piperazin-1-yl]methyl}−2-methylnaphtho[1,2-b]furan-3-carboxylate]", "values": [
      {"measurement": "IC50", "setting": "Mammalian TrxR [1]; read-out: Mammalian TrxR IC50", "value": 1.12, "unit": "µM"},
      {"measurement": "Adult worms killed", "setting": "adult worms; 10 μM, in five days", "value": 9, "unit": "%"},
      {"measurement": "Adult worms killed", "setting": "adult worms; 50 μM, in four days", "value": 100, "unit": "%"},
      {"measurement": "Schistosomula killed", "setting": "schistosomula; 10 μM, in five days", "value": 100, "unit": "%"},
      {"measurement": "Schistosomula killed", "setting": "schistosomula; 50 μM, in 24 hr", "value": "killed all schistosomula"},
      {"measurement": "Solubility behaviour in culture medium", "setting": "[2]", "value": "initially precipitated in the culture medium then slowly dissolved over the following hours"},
      {"measurement": "IC50", "setting": "SmTGR [3]", "value": 0.06, "unit": "µM"},
      {"measurement": "Fold more potent than 5 (SmTGR IC50)", "setting": "SmTGR [3]; IC50 of 6 compared with IC50 of 5", "value": 2000, "unit": "fold"},
      {"measurement": "GR (GSH disulfide reduction) activity in treated worms", "setting": "[4]", "value": "significant inhibition"},
      {"measurement": "TrxR (DTNB reduction) activity in treated worms", "setting": "[4]", "value": "significant inhibition"},
      {"measurement": "Selectivity for SmTGR over hTrxR", "setting": "Mammalian TrxR [5]", "value": "high selectivity"}
    ]},
    {"smiles": "O=C(O)c1ccc2ccccc2c1", "note": "[CID: 7123, 2-Naphthoic acid]", "values": [
      {"measurement": "IC50", "setting": "SmTGR [3]", "value": 1100, "unit": "µM"}
    ]},
    {"smiles": "NCCCCN1CCN(CCO)CC1", "note": "[Compound 3, 2-[4-(4-aminobutyl)piperazin-1-yl]ethanol]", "values": [
      {"measurement": "IC50", "setting": "SmTGR [3]", "value": "> 10000", "unit": "µM"}
    ]},
    {"smiles": "O=C(O)c1ccc2ncccc2n1", "note": "[CID: 12426408, 1,5-Naphthyridine-2-carboxylic acid]", "values": [
      {"measurement": "IC50", "setting": "SmTGR [3]", "value": 2600, "unit": "µM"}
    ]},
    {"smiles": "O=C(O)c1ccc2cccnc2n1", "note": "[Compound 1, 1,8-naphthyridine-2-carboxylate]", "values": [
      {"measurement": "Inhibition of mammalian hTrxR (in words)", "setting": "Mammalian TrxR [1]", "value": "does not inhibit; also recorded: undetectable inhibition"},
      {"measurement": "Mammalian TrxR IC50", "setting": "Mammalian TrxR [1]", "value": "Inactive"},
      {"measurement": "Adult worms killed", "setting": "adult worms; 10 μM, in five days", "value": 0, "unit": "%"},
      {"measurement": "Adult worms killed", "setting": "adult worms; 50 μM, in five days", "value": 13, "unit": "%"},
      {"measurement": "Activity against hGR", "setting": "hGR", "value": "no detectable activity"},
      {"measurement": "Schistosomula killed", "setting": "schistosomula; 10 μM, in five days", "value": 0, "unit": "%"},
      {"measurement": "Schistosomula killed", "setting": "schistosomula; 50 μM, in five days", "value": 11, "unit": "%"},
      {"measurement": "Inhibition mechanism versus NADPH", "setting": "SmTGR [6]; NADPH 0.01 to 1 mM, DTNB 3 mM", "value": "mixed competitive inhibition mechanism"},
      {"measurement": "KIS, binding of inhibitor to NADPH-bound enzyme (estimated)", "setting": "SmTGR [6]; at 3 mM DTNB", "value": 4.8, "unit": "mM"},
      {"measurement": "Selectivity for SmTGR over hTrxR", "setting": "Mammalian TrxR [5]", "value": "high selectivity"}
    ]},
    {"smiles": "O=S(=O)(O)CCN1CCN(CCO)CC1", "note": "[Compound 4, 4-(2-Hydroxyethyl)-1-piperazineethanesulfonic acid]", "values": [
      {"measurement": "IC50", "setting": "SmTGR [3]", "value": 3300, "unit": "µM"}
    ]},
    {"smiles": "O=C(O)c1ccc(CN2CCN(CCO)CC2)nc1", "note": "[CID: 80159879, 6-((4-(2-Hydroxyethyl)piperazin-1-yl)methyl)nicotinic acid]", "values": [
      {"measurement": "IC50", "setting": "SmTGR [3]", "value": 4400, "unit": "µM"}
    ]},
    {"smiles": "OCCN1CCN(Cc2cc(Cl)c3cccnc3c2O)CC1", "note": "[Compound 5, 5-chloro-7-((4-(2-hydroxyethyl)piperazin-1-yl)methyl)quinolin-8-ol]", "values": [
      {"measurement": "Inhibition of mammalian hTrxR (in words)", "setting": "Mammalian TrxR [1]", "value": "undetectable inhibition"},
      {"measurement": "Mammalian TrxR IC50", "setting": "Mammalian TrxR [1]", "value": "Inactive"},
      {"measurement": "Adult worms killed", "setting": "adult worms; 10 μM, in five days", "value": 27, "unit": "%"},
      {"measurement": "Adult worms killed", "setting": "adult worms; 50 μM, in five days", "value": 88, "unit": "%"},
      {"measurement": "Schistosomula killed", "setting": "schistosomula; 10 μM, in five days", "value": 80, "unit": "%"},
      {"measurement": "Schistosomula killed", "setting": "schistosomula; 50 μM, in 24 hr", "value": "killed all schistosomula"},
      {"measurement": "IC50", "setting": "SmTGR [3]", "value": 120, "unit": "µM"},
      {"measurement": "GR (GSH disulfide reduction) activity in treated worms", "setting": "[4]", "value": "significant inhibition"},
      {"measurement": "TrxR (DTNB reduction) activity in treated worms", "setting": "[4]", "value": "significant inhibition"},
      {"measurement": "Selectivity for SmTGR over hTrxR", "setting": "Mammalian TrxR [5]", "value": "high selectivity"}
    ]},
    {"smiles": "OCCN1CCN(CCO)CC1", "note": "[Compound 2, 1,4-bis(2-hydroxyethyl)piperazine]", "values": [
      {"measurement": "SmTGR IC50", "setting": "SmTGR [3]; 6-His-tagged SmTGRwt 20 nM, 10 min preincubation with NADPH 100 μM, DTNB 3 mM", "value": "inactive"}
    ]}
  ]
}
